Screening data deposited in PubChem by several laboratories.
Lmaj promast: reduces viability of Leishmania major promastigotes; resazurin fluorescence viability; inhibition, % at 10 µM; 200,000 tested, 9% active; AID 1063; in the data active means inhibition above about 50%;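 further: promastigotes grown with compound for 44 hours at 28 °C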
Dynein cargo inh: dynein cargo transport inhibition; 3617.4 mouse cells, GR-EGFP nuclear translocation imaging; test concentration mostly 20 µM; stimulated with dexamethasone, 1 µM; stronger effect = lower value; z-score, hits read low; 220,000 tested, 0.47% active; AID 1381;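 active means plate z-score of nuclear minus cytoplasmic receptor signal below a set negative limit, without overly bright fluorescence or cell loss, cut at about -3.5 in these data, passing the limit was not always enough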;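 further: z-score of nuclear minus cytoplasmic ring GR-EGFP intensity difference per well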
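Buffer or medium: Induction medium lacking tetracycline, stripped serum | Also added: Dexamethasone agonist, 1.0 µM final, for 30 min | Timing: 48 h induction, 1 h compound, 30 min dex at 37 °C | Detection: Formaldehyde fixation, Hoechst nuclear stain, 10x automated fluorescence imaging | Measure: Nuclear versus cytoplasmic GR-EGFP signal, averaged per well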
CHOP inhibitor: CHOP inhibition in unfolded protein response; CHO-K1 CHOP-promoter luciferase, tunicamycin-induced, 15-18 h; inhibition, % at 10 µM; 220,000 tested, 3.8% active;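 active means compounds that reduced the stress-induced luciferase reporter signal by more than about 70% of percent inhibition, limit read from the data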;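 further: 0% = tunicamycin plus vehicle and 100% = wells without tunicamycin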
MT stabilizer: stabilizes microtubules in HeLa cells; HeLa tubulin immunostaining HCS, 24 h; share of cells brighter than vehicle mean+2SD; % tubulin-high responders, % at 10 µM; 200,000 tested, 0.83% active; AID 2205;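 active means plate Z-score above 3 for both tubulin-high and condensed-nucleus cell shares, with cell loss under 80%, at 10 µM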;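 further: anti alpha tubulin signal scored within the nucleus-defined area of each cell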
Autophagy HCS: autophagy modulation, high-content screen; 190,000 tested, 0.98% active; MEF GFP-LC3 puncta imaging; test concentration mostly 10 µM; calls only at 10 µM (by protocol); AID 463193;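 active means percentage of spot-positive cells more than 3 SD above its plate mean, without a fluorescence outlier flag or 80% toxicity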;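 further: spot-positive cell cutoff set from DMSO-treated cells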
bCat nuc transl: beta-catenin nuclear translocation modulation | HeLa beta-catenin nuclear translocation, immunofluorescence imaging | nuclear translocation activity, % at 5 µM | 190,000 tested, 0.3% active | AID 1665;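 active means nuclear translocation activity above 50% at 5 µM, with a well cell count of 50 or more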;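 further: per-cell ratio of nuclear to cytoplasmic median beta-catenin stain intensity; plate controls were DMSO negative control for no effect and GSK-3 inhibitor IX positive control for full effect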
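System: Human HeLa cells, endogenous beta-catenin | Compound dosing: 5 µM primary, 0.02–20 µM confirmation | Timing: 24 h compound exposure at 37°C, 5% CO2 | Measured by: Fluorescence imaging of beta-catenin antibody stain plus DAPI | Read-out basis: % activation of per-cell nuclear versus cytoplasmic median beta-catenin signal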
Numbers without * were called inactive; i = inactive; · = no result shown; + = active, no number. Hits are enriched below; roughly 12% of the tested compounds scored in any of these assays.

SMILES	Lmaj promast	Dynein cargo inh	CHOP inhibitor	MT stabilizer	Autophagy HCS	bCat nuc transl
Clc1cccc(-c2nc3nc4ccccc4nc3n2Cc2ccccc2)c1	52.1*	1.31	9.4	1.7	i	-2.4
CCc1ccc(NC(=O)CCNS(=O)(=O)c2cccc3nonc23)cc1	-3.9	-1.12	30.6	3.2	i	-0.3
COc1cnc(SCc2c(Cl)cccc2Cl)nc1Cl	0.1	0.801	24.6	1.0	+	·
C=CCNC(=O)NC(=O)CSc1nnc(C(F)(F)F)n1C	1.1	-0.481	9.3	2.4	i	-0.3
COc1ccccc1NC(=O)N1C2CCCC1CC(NC(=O)c1ccccc1)C2 (stereo unspecified)	-4.8	0.0726	-1.7	1.7	i	-1.0
CC(C)(C)c1ccc(/C=N/NC(=S)NC2CCCCC2)cc1	29.5	-0.483	72.4*	2.0	i	·
CCOC(=O)C1=C(C)Nc2sc(C(=O)c3ccc(OC)cc3)c(N)c2C1c1ccc(C(=O)OC)cc1 (stereo unspecified)	71.4*	0.345	17.3	3.2	i	1.0
O=C(CC1SC(=Nc2ccc(OC(F)F)cc2)N(CCC2=CCCCC2)C1=O)Nc1ccccc1F (stereo unspecified)	96.4*	0.2	28.3	2.7	i	0.5
Cc1ccc(C(c2nnnn2C2CCCC2)N2CCN(c3nc4ccccc4s3)CC2)cc1 (stereo unspecified)	94.7*	-1.02	·	2.7	i	·
CCc1ccc(/C=C2\Oc3cc(OC(=O)N4CCOCC4)ccc3C2=O)cc1	93.0*	-0.165	25.4	4.0	i	-0.3
CCn1cc(-c2cc(C(F)(F)F)n3nc(C(=O)O)cc3n2)c(C)n1	-2.9	0.951	28.4	3.6	i	-1.8
CN(C)CCCn1c(NCc2ccc3c(c2)OCO3)nc2ccccc21	66.0*	1.76	-13.9	0.8	i	·
Brc1ccccc1-c1nnc(CSc2nncn2-c2ccccc2)o1	98.1*	1.06	13.7	3.5	i	-1.0
CC(C)CC(COCc1cccc(Cl)c1)N1CCN(C(=O)c2ccc(C(F)(F)F)cc2)CCC1=O (stereo unspecified)	24.8	-0.585	76.8*	3.0	i	·
CS(=O)(=O)Oc1ccc2c(c1)O/C(=C\c1cccnc1)C2=O	·	1.1	-11.9	·	·	-3.2
Cc1ccc(C)c(NC(=S)NNC(=O)c2csc3c2CCC(C)C3)c1 (stereo unspecified)	10.0	1.89	89.9*	1.8	i	0.1
CCc1c(C)nc(SCC(=O)N2CCCCC2CC)[nH]c1=O (stereo unspecified)	·	-0.557	-17.3	·	·	-1.1
O=C(CN1CCN(CCN2C(=O)c3cccc4cccc(c34)C2=O)CC1)c1ccc(Cl)cc1	86.7*	-0.693	8.2	2.0	i	-1.6
CSc1ccc(CNC2CC2)cc1	-2.5	0.0572	2.7	3.3	i	·
O=C(NCCSCc1ccco1)Nc1cc(Cl)cc(Cl)c1	·	-0.236	70.3*	·	·	0.2
Cn1c(=NC(=O)c2ccccc2[N+](=O)[O-])sc2cc(S(C)(=O)=O)ccc21	48.6	-0.637	46.8	0.9	i	-3.6
CCN(Cc1ccncc1)C(=S)Nc1ccc(Cl)cc1	-4.7	-0.096	13.1	4.1	i	-0.5
CCOCCCNCc1cc(Br)ccc1OCc1ccccc1	83.4*	-1.2	3.0	2.6	i	-3.5
Cc1cc(=O)oc2cc(NC(=O)CC3(CC(=O)O)CCCC3)ccc12	·	0.95	0.8	·	·	1.1
CC(C)NC(=O)c1ccccc1NC(=O)C1COc2ccccc2O1 (stereo unspecified)	54.9*	-0.225	16.1	3.6	i	-0.5
SMILES	Lmaj promast	Dynein cargo inh	CHOP inhibitor	MT stabilizer	Autophagy HCS	bCat nuc transl
CC(C)(C)c1ccc(NC(=O)CSc2nnc(-c3n[nH]c4ccccc34)o2)cc1	3.9	0.814	93.5*	7.7	i	-0.2
O=S(=O)(NCc1ccccc1)c1ccc(S(=O)(=O)N2CCCCC2)cc1	-2.0	-0.495	72.0*	1.9	i	-8.4
Cc1ccc(SCC(=O)Nc2cccc(C)c2)cc1	-5.3	1.66	13.8	·	i	-2.2
CCC(=O)c1ccc(OC(C)C(=O)NC2(C#N)CCCCC2)cc1 (stereo unspecified)	2.0	0.673	3.2	3.3	i	-1.2
CCOC(=O)C1CCN(c2c(NCCC(C)C)c(=O)c2=O)CC1	·	0.88	-20.9	·	·	0.7
O=C(Cc1ccc(Br)cc1)OCC(=O)N1CCc2ccccc2C1	-9.2	-0.226	5.7	6.5	i	-1.6
CCCCn1c(=O)c2ccccc2c2ccccc2c1=O	-5.9	0.273	75.8*	1.6	i	·
Cc1cccnc1Nc1nc(-c2ccc(O)cc2)cs1	99.4*	0.654	20.5	0.9	i	1.1
Cc1c(C(=O)Nc2ccccc2)csc1-c1ccccc1	-8.5	-0.0751	38.6	2.5	i	2.8
O=C(NNc1ccccc1)C(CCO)C(=O)NNc1ccccc1	75.5*	0.954	2.4	3.9	i	-2.7
Cc1cc(O)c(/C=N/Nc2ccccc2)c(=O)o1	75.7*	-0.374	30.3	1.5	i	5.4
Cc1cc(C)c2cc3c(N)c(C(=O)N4CCc5ccccc5C4)sc3nc2c1	-3.0	0.376	-0.5	1.1	i	-1.7
COC(=O)C(C)Oc1ccc(-c2nccc(-c3cccs3)n2)cc1 (stereo unspecified)	-8.0	-0.344	91.5*	1.3	i	-0.3
O/N=C1/C2C3C(Br)C4C5CC(C1C53)C24 (stereo unspecified)	-6.1	0.715	-1.7	2.3	i	·
Oc1ccc(C(=S)N2CCCCCC2)cc1	-3.0	1.43	14.3	3.7	i	-2.6
O=C(CSc1nc(C2CC2)nc2ccccc12)Nc1ccccc1N1CCOCC1	23.1	-0.911	-25.7	1.8	i	-0.9
Cc1ccc(NC(=S)N2CCN(CCN3C(=O)c4cccc5cccc(c45)C3=O)CC2)cc1	100.1*	0.463	19.5	3.0	i	-0.3
Nc1cc(=O)[nH]n1C1CCCCC1	8.7	1.55	-4.6	2.5	+	-2.3
COc1cc(/C=C2\C(=O)N(c3ccc(S(N)(=O)=O)cc3)N=C2C)ccc1OC(=O)c1ccco1	-4.4	-0.874	4.9	3.8	i	-0.8
Cc1cc(Cl)ccc1OCC(O)CN1C(C)CCCC1C (stereo unspecified)	91.0*	1.06	9.9	3.2	i	-1.2
C=CCn1c(C)cc(C(=O)COC(=O)[C@@H](NC(=O)c2ccccc2Cl)C(C)C)c1C	-1.4	-0.764	44.8	3.0	i	0.4
COc1ccc(C(=O)N2CCC(C(=O)NCc3ccccn3)CC2)cc1	-5.3	-1.38	-2.4	3.7	i	-1.4
O=[N+]([O-])c1ccc(/C=N/N/C(=N/c2ccccn2)c2ccccn2)cc1	-0.2	1.53	15.9	3.6	i	-0.5
